Data on 42 molecules can be found in ChEMBL document CHEMBL4145461, “Novel non-sulfonamide 5-HT6 receptor partial inverse agonist in a group of imidazo[4,5-b]pyridines with cognition enhancing properties” (Eur J Med Chem, 2018).

The target of test [1] is T1, 5-hydroxytryptamine receptor 6 (Homo sapiens, UniProt P50406). As to the kind of experiment: Displacement of [3H]-LSD from human 5HT6R expressed in HEK293 cell membranes after 1 hr by microbeta counting method. A digest of the protocol:
(§1)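 HEK293 (5-HT1A, 5-HT6, 5-HT7b, D2L) or CHO-K1 (5-HT2A) membranes, all Tris–HCl with 4 mM MgCl2 plus receptor-specific EDTA/pargyline/ascorbate (D2L adds NaCl, KCl, CaCl2). Nonspecific binding: 10 μM 5-HT (5-HT1A, 5-HT7), chlorpromazine (5-HT2A), methiothepine (5-HT6), haloperidol (D2L). Triplicate, 7–8 concentrations (10⁻¹¹–10⁻⁴ M), filtration; Ki via Cheng–Prusoff, mean of three experiments. Incubation 1 h 37 °C; 5-HT1A 1 h and 5-HT2A 1.5 h, room temperature.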

In test [2] the target is 5-hydroxytryptamine receptor 7 (Homo sapiens, UniProt P34969). As to the kind of experiment: Displacement of [3H]-5-CT from human 5HT7BR expressed in HEK293 cell membranes after 1 hr by microbeta counting method. In outline: as §1
(In general: Loss of bound radioactivity is the signal in a displacement assay; it reports binding, not function.)

A further test concerns the target D(2) dopamine receptor (Homo sapiens, UniProt P14416). As to the kind of experiment: Displacement of [3H]-Raclopride from human dopamine D2L receptor expressed in HEK293 cell membranes after 1 hr by microbeta counting method. In outline:
as §1

For test [3], the system named is Rattus norvegicus. As to the kind of experiment: Reversal of PCP-induced cognitive impairment in Sprague-Dawley rat assessed as reduction in time spent exploring novel object over familiar object at 0.3 to 1 mg/kg, po administered 120 mins before familiarization phase measured for 3 mins post familiarization phase by novel object recognition assay. It counts as functional, organism-based. A digest of the protocol: (§2)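 Male Sprague–Dawley rats, habituated to the arena 5 min 24 h before testing. PCP (5 mg/kg i.p., 45 min) or scopolamine (1.25 mg/kg i.p., 30 min) given before familiarization trial T1; test compound or donepezil given p.o. 120 min before T1. T1 and T2 each last 3 min, separated by an inter-trial interval. DI = (EB−EA)/(EA+EB) from T2 exploration time; 8–10 rats/group; ANOVA with Newman–Keuls.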

The target of test [4] is T1, 5-hydroxytryptamine receptor 6. As to the kind of experiment: Binding affinity to 5HT6R (unknown origin).
For test [5] the target is unchanged. Description: Antagonist activity at 5HT6R (unknown origin) transfected in NG108-15 cells co-transfected with CAMYEL assessed as reduction in cAMP levels after 5 mins by Coelanterazine H-based BRET assay. Type of test: functional, cell-based.
The target of test [6] is T2, 5-hydroxytryptamine receptor 1A (Homo sapiens, UniProt P08908).
T2 sequence (P08908 whole entry): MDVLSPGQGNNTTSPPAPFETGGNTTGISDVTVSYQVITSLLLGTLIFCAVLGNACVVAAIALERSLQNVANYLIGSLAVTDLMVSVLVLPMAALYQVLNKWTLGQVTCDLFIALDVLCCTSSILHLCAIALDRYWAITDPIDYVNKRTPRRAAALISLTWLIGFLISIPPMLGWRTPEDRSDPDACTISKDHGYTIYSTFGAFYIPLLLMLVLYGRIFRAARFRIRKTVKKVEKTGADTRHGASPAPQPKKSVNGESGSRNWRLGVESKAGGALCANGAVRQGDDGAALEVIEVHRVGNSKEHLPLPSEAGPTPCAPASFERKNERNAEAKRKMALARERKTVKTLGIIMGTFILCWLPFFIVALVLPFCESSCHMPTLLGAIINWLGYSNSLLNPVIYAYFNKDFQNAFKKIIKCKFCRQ
Description: Displacement of [3H]-8-OH-DPAT from human 5HT1AR expressed in HEK293 cell membranes after 1 hr by microbeta counting method. In outline: (§3)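 HEK293 (5-HT1A, 5-HT6, 5-HT7b, D2L) or CHO-K1 (5-HT2A) membranes, all Tris–HCl with 4 mM MgCl2 plus receptor-specific EDTA/pargyline/ascorbate (D2L adds NaCl, KCl, CaCl2). Nonspecific binding: 10 μM 5-HT (5-HT1A, 5-HT7), chlorpromazine (5-HT2A), methiothepine (5-HT6), haloperidol (D2L). Triplicate, 7–8 concentrations (10⁻¹¹–10⁻⁴ M), filtration; Ki via Cheng–Prusoff, mean of three experiments.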

The target in test [7] is 5-hydroxytryptamine receptor 2A (Homo sapiens, UniProt P28223). As to the kind of experiment: Displacement of [3H]-Ketanserin from human 5HT2AR expressed in CHO-K1 cell membranes after 1.5 hrs by microbeta counting method. In outline: as §3
Test [8] relates to Rattus norvegicus. As to the kind of experiment: Reversal of SCOP-induced cognitive impairment in Sprague-Dawley rat assessed as reduction in time spent exploring novel object over familiar object at 0.3 mg/kg, po administered 120 mins before familiarization phase measured for 3 mins post familiarization phase by novel object recognition assay. Type of test: functional, organism-based.

For test [9], the system named is Rattus norvegicus. Description: Reversal of SCOP-induced cognitive impairment in Sprague-Dawley rat assessed as reduction in time spent exploring novel object over familiar object at 1 mg/kg, po administered 120 mins before familiarization phase measured for 3 mins post familiarization phase by novel object recognition assay. Type of test: functional, organism-based. A digest of the protocol: as §2

Calls of active or inactive are those of the source. No cut-off for these calls is given here.

T1 sequence (P50406 whole entry): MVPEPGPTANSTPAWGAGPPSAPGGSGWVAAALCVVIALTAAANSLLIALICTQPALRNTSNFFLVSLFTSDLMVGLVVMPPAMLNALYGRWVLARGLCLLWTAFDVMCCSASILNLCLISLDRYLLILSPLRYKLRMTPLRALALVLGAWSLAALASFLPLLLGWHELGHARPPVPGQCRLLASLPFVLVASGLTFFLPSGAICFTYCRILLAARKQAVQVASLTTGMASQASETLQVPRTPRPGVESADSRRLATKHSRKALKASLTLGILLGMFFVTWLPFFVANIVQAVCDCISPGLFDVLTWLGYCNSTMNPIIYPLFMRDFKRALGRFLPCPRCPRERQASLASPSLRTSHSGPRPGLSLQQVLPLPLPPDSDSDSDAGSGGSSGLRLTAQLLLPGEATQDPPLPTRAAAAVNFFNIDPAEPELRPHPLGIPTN
Chain of D(2) dopamine receptor (P14416 whole entry): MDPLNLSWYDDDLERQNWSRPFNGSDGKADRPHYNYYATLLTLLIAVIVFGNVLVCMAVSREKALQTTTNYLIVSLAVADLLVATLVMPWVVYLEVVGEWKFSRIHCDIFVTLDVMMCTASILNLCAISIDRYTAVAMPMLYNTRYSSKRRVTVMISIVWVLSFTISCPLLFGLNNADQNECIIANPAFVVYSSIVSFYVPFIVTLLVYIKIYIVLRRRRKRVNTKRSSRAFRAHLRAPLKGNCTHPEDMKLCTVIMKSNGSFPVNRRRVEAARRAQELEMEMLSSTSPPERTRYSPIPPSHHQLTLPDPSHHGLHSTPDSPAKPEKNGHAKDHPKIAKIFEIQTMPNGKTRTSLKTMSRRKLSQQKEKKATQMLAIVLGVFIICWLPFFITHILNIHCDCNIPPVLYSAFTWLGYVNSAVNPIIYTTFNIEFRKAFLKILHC
Chain of 5-hydroxytryptamine receptor 2A (P28223 whole entry): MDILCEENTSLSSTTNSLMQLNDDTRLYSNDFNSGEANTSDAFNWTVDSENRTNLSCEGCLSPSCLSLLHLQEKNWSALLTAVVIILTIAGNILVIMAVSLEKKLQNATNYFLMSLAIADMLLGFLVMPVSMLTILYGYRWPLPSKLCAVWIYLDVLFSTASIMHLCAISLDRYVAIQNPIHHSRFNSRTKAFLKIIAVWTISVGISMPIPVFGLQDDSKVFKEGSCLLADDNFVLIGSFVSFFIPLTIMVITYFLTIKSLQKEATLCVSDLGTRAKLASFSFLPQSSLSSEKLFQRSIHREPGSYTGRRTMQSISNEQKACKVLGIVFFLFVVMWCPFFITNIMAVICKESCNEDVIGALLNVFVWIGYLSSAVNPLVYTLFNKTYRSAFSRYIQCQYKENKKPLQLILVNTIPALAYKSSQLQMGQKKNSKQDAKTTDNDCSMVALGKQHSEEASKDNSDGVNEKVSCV
Chain of 5-hydroxytryptamine receptor 7 (P34969 whole entry): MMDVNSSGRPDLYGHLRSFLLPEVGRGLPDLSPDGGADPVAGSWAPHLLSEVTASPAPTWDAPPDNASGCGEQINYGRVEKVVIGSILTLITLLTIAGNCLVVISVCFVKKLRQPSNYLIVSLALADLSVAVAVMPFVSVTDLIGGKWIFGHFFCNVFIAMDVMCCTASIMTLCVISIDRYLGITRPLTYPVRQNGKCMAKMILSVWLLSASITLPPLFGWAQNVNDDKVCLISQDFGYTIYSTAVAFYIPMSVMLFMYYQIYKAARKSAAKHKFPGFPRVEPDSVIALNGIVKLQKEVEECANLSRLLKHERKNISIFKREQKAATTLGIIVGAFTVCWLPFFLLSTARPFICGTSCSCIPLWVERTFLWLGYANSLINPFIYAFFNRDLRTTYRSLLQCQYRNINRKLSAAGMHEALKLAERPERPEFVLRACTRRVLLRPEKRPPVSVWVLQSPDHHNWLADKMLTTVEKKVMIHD

The molecule `Cc1cccc(Cn2c(CC(C)(C)C)nc3c(N4CCNCC4)ccnc32)c1` came in with a Ki in test [1] of 142 nM.

As for `Cc1nc2c(N3CCNCC3)nccc2n1Cc1ccccc1`, the Ki in test [1] was 374 nM.

On to `O=S(=O)(c1ccccc1)c1cnc2c(N3CCNCC3)cccc2c1` [INTEPIRDINE], for which the figures for the Ki (in [2]; at D(2) dopamine receptor) were 14200 nM and 997 nM, respectively. For the same molecule, the outcome with Rattus norvegicus [3] was Active.

In [1], `CC(C)c1nc2c(N3CCNCC3)ccnc2n1CCc1cccc(Cl)c1` registered a Ki of 80 nM.

For `c1ccc(Cn2cnc3c(N4CCNCC4)ccnc32)cc1`, in test [1], the affinity corresponds to a Ki of 110 nM.

`Fc1ccc(-c2nc3c(N4CCNCC4)ccnc3n2Cc2cccc(F)c2)cc1` displayed a Ki in test [1] of 162 nM.

Turning to `CCc1nc2c(N3CCNCC3)ccnc2n1Cc1cc(F)ccc1F`, in [1], the Ki was found to be 57 nM. This Ki is about 2.8-fold lower than that of the molecule before.

With `c1ccc(Cn2cnc3c(N4CCNCC4)nccc32)cc1`, in test [1], the Ki was 450 nM.

In [1], `CCc1nc2c(N3CCNCC3)ccnc2n1Cc1ccccc1` returned a Ki of 36 nM. Against the preceding molecule, the Ki is about 12-fold lower.

In [1], `Clc1cccc(CCn2cnc3c(N4CCNCC4)ccnc32)c1` registered a Ki of 1250 nM.

Consider `CCc1nc2c(N3CCNCC3)ccnc2n1Cc1ccc(F)c(F)c1`, for which, in test [1], the affinity, expressed as Ki, was 139 nM.

Molecule `NC(=O)NC[C@@H]1CCCc2cc(S(=O)(=O)c3cccc(F)c3)ccc21` registered a Ki in test [4] of 0.2 nM.

For `CCC(CC)c1nc2c(N3CCNCC3)ccnc2n1Cc1ccccc1Cl`, the Ki in test [1] was found to be 108 nM.

For `CC(C)c1nc2c(N3CCNCC3)nccc2n1Cc1cccc(Cl)c1`, in [1], the affinity, expressed as Ki, was 126 nM.

Consider `Cc1nc2c(N3CCNCC3)ccnc2n1Cc1ccc(F)cc1`, for which, in test [1], affinity was put at a Ki of 317 nM. Against the preceding molecule, the Ki is about 2.5-fold higher.

In test [1], `Cc1nc2c(N3CCNCC3)ccnc2n1CCc1cccc(Cl)c1` registered a Ki of 312 nM.

Regarding `CCc1nc2c(N3CCNCC3)ccnc2n1Cc1cccc(Cl)c1`, the Ki is 7 nM in test [1]; 1350 nM in [6]; 449 nM in test [7]; 8750 nM in test [2]; 6100 nM on D(2) dopamine receptor. For the same molecule, the IC50 in test [5] stood at 51.9 nM.

As for `COc1ccccc1Cn1c(C)nc2c(N3CCNCC3)ccnc21`, the Ki in [1] came to 337 nM.

As for `Clc1cccc(Cn2cnc3c(N4CCNCC4)nccc32)c1`, the Ki in test [1] amounted to 320 nM. This Ki and that of the molecule before are within 1.5-fold of each other.

Turning to `COc1cc2c(cc1OC)C(=O)C(CC1CCN(Cc3ccccc3)CC1)C2` (stereo not drawn), the result in the test with Rattus norvegicus [8] was inactive. In the test on Rattus norvegicus [9], the result was Active.

Consider `Cc1nc2c(N3CCNCC3)ccnc2n1Cc1ccccc1`, for which the Ki in test [1] is 101 nM.

On to `Cc1nc2c(N3CCNCC3)nccc2n1Cc1cccc(Cl)c1`, for which the Ki in test [1] worked out at 254 nM.

In turn, `CCc1nc2c(N3CCNCC3)ccnc2n1Cc1ccccc1Cl` showed a Ki in test [1] of 177 nM.

On to `O=S(=O)(c1ccccc1)n1ncc2c(N3CCNCC3)nccc21`, for which, in test [4], the affinity corresponds to a Ki of 5 nM.

Regarding `COc1cccc(Cn2c(C(C)C)nc3c(N4CCNCC4)ccnc32)c1`, the inhibition constant (Ki) in test [1] came to 92 nM.

`Clc1cccc(Cn2cnc3c(N4CCNCC4)ccnc32)c1`: the Ki in test [1] was found to be 33 nM. Against the preceding molecule, the Ki is about 2.8-fold lower.

In [1], `CC(C)c1nc2c(N3CCNCC3)ccnc2n1Cc1ccc(Cl)cc1` had a Ki of 107 nM.

In the case of `CCC(CC)c1nc2c(N3CCNCC3)ccnc2n1Cc1cccc(C)c1`, the Ki in [1] was 42 nM. Compared with the last molecule, the Ki is about 2.5-fold lower.

`CC(C)c1nc2c(N3CCNCC3)ccnc2n1Cc1ccc(F)cc1` showed a Ki in test [1] of 80 nM.

On to `Fc1cccc(CCn2cnc3c(N4CCNCC4)ccnc32)c1`, for which the Ki in test [1] stood at 1300 nM.

As to `CC(C)c1nc2c(N3CCNCC3)ccnc2n1Cc1ccccc1F`, in test [1], the Ki came out at 61 nM. Against the preceding molecule, the Ki is about 21-fold lower.

In the case of `CC(C)c1nc2c(N3CCNCC3)ccnc2n1Cc1cccc(F)c1`, the Ki was determined as 13 nM in [1]; 5930 nM in test [6]; 475 nM in [7]; 11900 nM in test [2]; 3440 nM at D(2) dopamine receptor. The IC50 in test [5] came to 69.5 nM.

As to `CCC(CC)c1nc2c(N3CCNCC3)ccnc2n1Cc1cccc(Cl)c1`, affinity in test [1] was put at a Ki of 30 nM.

In the case of `CC(C)c1nc2c(N3CCNCC3)ccnc2n1Cc1cccc(Cl)c1`, the Ki amounted to 2280 nM in [6], 694 nM in test [7], 7140 nM in [2] and 2940 nM on D(2) dopamine receptor.

For `CCc1nc2c(N3CCNCC3)ccnc2n1CCc1cccc(F)c1`, the Ki in test [1] is 56 nM.

For the molecule `Cc1nc2c(N3CCNCC3)ccnc2n1Cc1ccccc1Cl`, in [1], the affinity, expressed as Ki, was 829 nM.

In turn, `CCc1nc2c(N3CCNCC3)ccnc2n1CCc1cccc(Cl)c1` showed a Ki in test [1] of 42 nM.

In test [1], `Cc1nc2c(N3CCNCC3)ccnc2n1Cc1cccc(Cl)c1` displayed a Ki of 21 nM.

In the case of `Cc1cccc(Cn2c(C)nc3c(N4CCNCC4)ccnc32)c1`, the Ki in [1] turned out to be 26 nM. The Ki values of the last two molecules are within 1.5-fold of each other.

`Cc1nc2c(N3CCNCC3)ccnc2n1Cc1cccc(C(F)(F)F)c1` had a Ki in test [1] of 62 nM.

In test [1], `Clc1cccc(Cn2c(-c3cccs3)nc3c(N4CCNCC4)ccnc32)c1` came in with a Ki of 165 nM.

Turning to `COc1cccc(Cn2c(CC(C)(C)C)nc3c(N4CCNCC4)ccnc32)c1`, affinity in test [1] was put at a Ki of 165 nM.

Usually Ki stands for a measure of affinity in units of concentration, obtained from inhibition or displacement. Higher therefore signals lower affinity. Broadly, the IC50 is the midpoint of a concentration-inhibition curve.
